In the library only some 1.6% were active in any assay of this set; here they are far more common.
PHOSPHO1 inh: blocks human PHOSPHO1 phosphatase activity; recombinant PHOSPHO1, absorbance phosphatase assay; inhibition, % at 13.3 µM; hit rate 1.1% among 290,000; in the data active = inhibition above about 60%
Target sequence (Q8TCT1 whole entry, looked up): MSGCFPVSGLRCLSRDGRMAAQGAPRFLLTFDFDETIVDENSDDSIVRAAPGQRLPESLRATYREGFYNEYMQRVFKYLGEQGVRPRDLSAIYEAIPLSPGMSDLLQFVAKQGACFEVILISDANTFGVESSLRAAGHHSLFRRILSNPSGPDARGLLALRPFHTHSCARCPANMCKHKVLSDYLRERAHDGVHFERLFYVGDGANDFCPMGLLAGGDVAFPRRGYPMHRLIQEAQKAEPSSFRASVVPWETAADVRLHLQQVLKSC
NCF1 inh: blocks human p47phox regulatory protein of NADPH oxidases; inhibition, % at 24.7 µM; p47phox/p22phox peptide binding, fluorescence polarization, 2 h; P14598; AID 1274; hit rate 0.53% among 220,000;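 active = inhibition above about 30%, limit read from the data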;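 also: 0% = p47phox with labelled peptide and 100% = labelled peptide alone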
Target sequence (P14598 whole entry, looked up): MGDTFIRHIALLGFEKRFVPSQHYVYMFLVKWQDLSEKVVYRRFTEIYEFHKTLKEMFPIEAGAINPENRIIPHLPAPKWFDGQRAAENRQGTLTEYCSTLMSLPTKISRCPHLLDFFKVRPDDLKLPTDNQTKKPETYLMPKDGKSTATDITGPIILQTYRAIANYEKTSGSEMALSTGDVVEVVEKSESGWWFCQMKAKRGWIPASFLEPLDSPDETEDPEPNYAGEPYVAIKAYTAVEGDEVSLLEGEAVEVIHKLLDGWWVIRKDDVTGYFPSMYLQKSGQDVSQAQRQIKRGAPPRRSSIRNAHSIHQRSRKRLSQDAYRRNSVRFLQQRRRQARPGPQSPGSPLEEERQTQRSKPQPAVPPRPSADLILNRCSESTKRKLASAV
PKD1 kinase inh: PKD1 (human) kinase inhibition. Q15139. PKD1 kinase fluorescence polarization assay. inhibition, % (no concentration beside the values). hit rate 0.056% among 200,000. AID 797; in the data active = inhibition above about 50%
ABCB1 inh: human ABCB1 inhibition, ABCG2 as counter-screen. hit rate 0.067% among 190,000. CCRF-Adr cells, JC-1 efflux, flow cytometry. P08183. inhibition, % at 6.6 µM. AID 1326; in the data active = inhibition above about 40%;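 also: 0% = vehicle and 100% = reference inhibitor; higher value means more JC-1 retained so stronger ABCB1 efflux block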
HSV augment: HSV replication enhancement; hit rate 0.005% among 220,000; maximum fold increase; AID 1956; HSV replication augmentation in cells, fold increase; in the data active = maximum fold increase above about 1.5; tested in PC3 cells
ABCG2 block: human ABCG2 inhibition, ABCB1 as counter-screen. hit rate 0.1% among 190,000. inhibition, % at 6.6 µM. IgMXP3 cells, JC-1 efflux, flow cytometry;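 active = inhibition above 80%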;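 also: 0% = DMSO and 100% = nicardipine control wells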
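Test system: IgMXP3 (ABCG2) plus far-red-tagged CCRF-Adr (ABCB1) cells / Amount: 3 million cells/mL in well / Reagent: JC-1 transporter substrate / Timing: 10 min compound exposure, 25 °C / Signal: flow cytometry, 530 nm JC-1 signal / Read-out: percent efflux inhibition, scaled nicardipine 100% to DMSO 0% / Benchmarks: nicardipine as high control, DMSO as low control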
* = called active by the depositor; i = inactive; ? = inconclusive; / = no result shown; + = active, no number.

SMILES | PHOSPHO1 inh | NCF1 inh | PKD1 kinase inh | ABCB1 inh | HSV augment | ABCG2 block
O=C1c2cccc3c([N+](=O)[O-])ccc(c23)C(=O)N1c1ccccn1 | 34 | 4 | -2 | 1 | / | 10
CCCCC(=O)Nc1sc(C(=O)N(CC)CC)c(C)c1C(=O)OC | -18 | 5 | 7 | 0 | i | 3
Cn1nnnc1SCc1csc(Nc2ccccc2)n1 | 95* | -10 | -1 | 0 | i | 1
O=C(O)COc1ccccc1/C=C1\SC(=Nc2ccc(F)cc2)N(c2ccc(F)cc2)C1=O | -4 | -13 | -6 | -1 | i | -3
N/C(Cn1cncn1)=N\NC(=O)c1ccc(Cl)cc1Cl | 47 | -8 | 1 | 1 | i | 2
Cc1c(C(=O)NCc2cccnc2)sc2nc(-c3ccccc3)cn12 | 31 | / | / | / | / | /
CC1=NN(c2ccccc2)C(=O)/C1=C/C=C/c1ccc(N(C)C)cc1 | 6 | 44* | 0 | 0 | i | 0
O=C1/C(=C/c2ccco2)SC(=S)N1CC1CCCO1 (stereo not drawn) | 4 | -13 | / | / | i | /
CCOc1ccc2[nH]c(=O)c(CN(Cc3ccccc3)C(=O)N3CCCC3)cc2c1 | 74* | 7 | -6 | -2 | i | -6
Cc1ccc2nc(SCC(=O)NCc3ccco3)c(C#N)cc2c1 | 28 | 33* | -4 | 0 | i | 2
N#CC1=C(S)N=C(N)C(c2nc(-c3ccccc3)cs2)C12CCCCC2 (stereo not drawn) | 64* | -46 | -2 | 0 | / | -1
Cc1ccc(C(=O)NCCNC(=O)COc2ccccc2Cl)cn1 | 24 | / | / | / | / | /
Cc1cc(-c2ccccc2)nc(N(C)NC(=O)c2c(F)cccc2F)c1S(C)(=O)=O | 11 | 115* | -1 | 2 | i | 18
O=C(COc1ccccc1)Nn1cnc2ccccc21 | 97* | -11 | -1 | 1 | i | 9
CC(=O)Nc1ccc(C(=O)N/C(=C/c2ccccc2)C(=O)NCc2ccco2)cc1 | 22 | / | / | / | / | /
Cn1cc(C(=O)Nc2ccc(F)c(Cl)c2)cn1 | 0 | -5 | 7 | 1 | i | 4
COc1ccc(S(=O)(=O)N2CCN=C2SCc2cccc(F)c2)cc1 | 61* | / | / | / | / | /
O=C(Nc1nc2ccc([N+](=O)[O-])cc2s1)c1ccco1 | 20 | 6 | -3 | 0 | i | 1
COc1ccccc1N1C(=O)CC(Sc2n[nH]c(-c3cccc(C)c3)n2)C1=O (stereo not drawn) | 81* | -5 | -3 | -1 | i | -4
CCOC(=O)C1=C(C)N=c2s/c(=C/c3ccco3)c(=O)n2C1c1cccc(OC)c1 (stereo not drawn) | 66* | -44 | -4 | 0 | ? | 1
O=C(O)COc1cccc(NC(=O)c2ccccc2)c1 | -17 | -13 | -1 | 1 | i | 2
COc1ccc(N(C(=O)C(C)C)S(=O)(=O)c2cccc3cccnc23)cc1 | -15 | 59* | -5 | 1 | i | 0
CC(=O)c1sc2nsc(SCCN3CCOCC3)c2c1N | 86* | -9 | / | / | i | /
CCN(CC)c1ccc(/C=C2/C(=O)ON=C2C)cc1 | 9 | -209 | -8 | -1 | i | 1
CCCCCCCn1c(=O)c(C(=O)OC)c(N)c2ccccc21 | 8 | -2 | / | / | i | /
SMILES | PHOSPHO1 inh | NCF1 inh | PKD1 kinase inh | ABCB1 inh | HSV augment | ABCG2 block
C=CCN(C(=O)CNC(=O)c1cccs1)C(C(=O)NC1CCCCC1)c1cccnc1 (stereo not drawn) | 33 | 47* | -2 | 0 | i | 1
O=C(NC1CCCCC1)C1CCN(c2ncccn2)CC1 | 24 | / | / | / | / | /
Oc1c(C(c2ccco2)N2CCN(C(c3ccccc3)c3ccccc3)CC2)sc2ncnn12 (stereo not drawn) | 88* | -52 | -4 | 1 | i | 2
CCc1nnc(NC(=O)CSc2nnc(Cc3cc(=O)[nH]c(=O)[nH]3)n2-c2ccc(OC)cc2)s1 | 8 | 4 | -8 | 0 | i | 0
CC(=O)Nc1ccc2c(CSc3nnc(N)s3)cc(=O)oc2c1 | 69* | -9 | / | / | i | /
COC(=O)c1ccc(NC(=O)NC2CCCCC2)cc1 | 8 | 1 | -6 | 0 | i | 5
O=C(Nc1nnc(C(F)(F)F)s1)c1cccnc1 | -14 | -1 | -6 | 1 | i | 41
CCn1c(-c2cc3ccccc3cc2O)n[nH]c1=S | 92* | -7 | -2 | -1 | i | 2
Cc1ccccc1N(CC(=O)Nc1ccc(S(=O)(=O)N2CCOCC2)cc1)S(C)(=O)=O | 63* | -1 | 4 | 0 | i | 1
O=C1CCC(C(=O)N2CCc3c(Cl)cccc3C2)CN1CCCN1CCOCC1 (stereo not drawn) | 23 | / | / | / | / | /
CCC(=O)N1CCN(c2ccccc2NC(=O)c2ccc(-c3cccc([N+](=O)[O-])c3)o2)CC1 | -32 | -3 | -4 | 16 | i | 21
CCSC1=NSC2=NC(=O)/C(=C\c3coc4ccccc4c3=O)C(=N)N12 | -2 | -112 | -13 | 29 | i | +
Cn1c(CSCc2ccc(Cl)cc2)nnc1SCC(=O)Nc1nc2ccccc2s1 | 73* | -12 | 5 | 0 | i | 11
Fc1ccc(/C=N/n2c(-c3cccs3)n[nH]c2=S)cc1 | 71* | 17 | -5 | -4 | i | -10
O=C(OCC(=O)N1CCN(C(=O)c2ccco2)CC1)c1cc(-c2ccc(F)cc2)nc2ccccc12 | -5 | -32 | 10 | 2 | i | 1
CCc1c(C)sc(NC(=O)OC)c1C(N)=O | -10 | -7 | 5 | 0 | i | 3
CC[n+]1c(/C=C2\C=C(C)CC(C)(C)C2)sc2ccccc21 | 100* | -9 | -7 | -1 | i | 21
NC(=O)c1ccc(N2CCCCC2)c(N2C(=O)C3C4C=CC(C4)C3C2=O)c1 (stereo not drawn) | -14 | -6 | -9 | 0 | i | 6
COc1cc(C2C3=C(CCCC3=O)Nc3ccc4ncccc4c32)ccc1O (stereo not drawn) | 4 | 2 | -4 | 1 | i | 9
COc1ccc(C(=O)/C=C/C(=O)N(CC(=O)NC2CCCCC2)Cc2ccccc2OC)c(O)c1 | 43 | 33* | 5 | 1 | i | 1
COc1ccc(OCc2nn3c(-c4cccc(OC)c4)nnc3s2)cc1 | 18 | -14 | -11 | 0 | i | 8
CCn1cc(C(=O)OC)c(=O)c2cc(S(=O)(=O)N(C)C3CCCCC3)ccc21 | 18 | -2 | -4 | 1 | i | 5
COc1ccc(NC(=O)CN(C)S(=O)(=O)c2cccc3cccnc23)cc1 | 7 | -18 | -11 | 0 | i | 4
S=c1[nH]nc(-c2cccc(Br)c2)o1 | 27 | -2 | -9 | 0 | i | -3
COC(=O)c1ccc(NC(=O)CN2CCOCC2)cc1 | 74* | -1 | 8 | 0 | i | 0
SMILES | PHOSPHO1 inh | NCF1 inh | PKD1 kinase inh | ABCB1 inh | HSV augment | ABCG2 block
Cc1ccccc1CN(C)C(=O)CNC(=O)c1ccc2ccccc2c1 | 24 | / | / | / | / | /
CCCCCCOc1ccc(/C(C)=N/NC2=NCCN2)cc1[N+](=O)[O-] | 41 | 51* | -5 | 0 | i | 10
Cc1ccc(CSCCNC(=O)c2ccc(C)cc2)cc1 | 62* | -3 | -2 | 0 | i | 4
Cc1cc(C)n(-c2nc(NCCO)c3c4c(sc3n2)CCCC4)n1 | 81* | -5 | -4 | 1 | i | 4
CCOc1ccc(-n2nc3c(=O)[nH]nc(C)c3c2C)cc1 | -3 | 57* | -14 | 0 | i | 6
COc1ccc(C(=O)/C=C/C(=O)N(CC(=O)NC2CCCCC2)Cc2ccccc2)c(O)c1 | -3 | 30* | 1 | 1 | i | 1
Cc1nc2scc(C)n2c(=O)c1S(=O)(=O)Nc1ccc(OC(F)(F)F)cc1 | 47 | / | / | / | / | /

Compound activity from PubChem.
